Assay results as given in ChEMBL document CHEMBL1926651, “Design, synthesis, antiviral and cytostatic evaluation of novel isoxazolidine nucleotide analogues with a 1,2,3-triazole linker” (Eur J Med Chem, 2012).
Active and inactive are the calls of the source.

Assays:
Feline coronavirus = test: Antiviral activity against Feline coronavirus infected in CrFK cells assessed as inhibition of viral plaque formation at 250 uM; type: functional, organism-based
In short: (§1)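 Confluent host cell monolayers were inoculated with 100 CCID50 of virus in the presence of test compound at serial dilutions (250, 50, 10, … μM). Viral cytopathicity was scored once it reached completion in untreated virus-infected controls.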

Human respirovirus 3 = test: Antiviral activity against Parainfluenza-3 virus infected in african green monkey Vero cells assessed as inhibition of viral plaque formation at 250 uM; type: functional, organism-based; in short: as §1
Human betaherpesvirus 5 [1] = test: Antiviral activity against Human cytomegalovirus Davis infected in human HEL cells assessed as inhibition of viral plaque formation at 250 uM; type: functional, organism-based
Human alphaherpesvirus 3 [2] = test: Antiviral activity against thymidine kinase-positive Varicella Zoster virus Oka infected in human HEL cells assessed as inhibition of viral plaque formation at 250 uM; type: functional, cell-based; settings: strain Oka vaccine
[3] = tested on: Human immunodeficiency virus 2; test: Antiviral activity against Human immunodeficiency virus 2 infected in human CEM cells assessed as inhibition of virus-induced giant cell formation after 4 days by microscopic analysis; type: functional, organism-based; settings: CCRF-CEM
In short: (§2)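 CEM cells at about 3 × 10⁵ cells/cm³ were infected with 100 CCID50/mL of HIV-1(IIIB) or HIV-2(ROD), then seeded into wells holding test compound dilutions. After 4 days at 37 °C, virus-induced giant cell formation was scored microscopically.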

Punta Toro virus = test: Antiviral activity against Punta Toro virus infected in african green monkey Vero cells assessed as inhibition of viral plaque formation at 250 uM; type: functional, organism-based
Human alphaherpesvirus 1 [4] = test: Antiviral activity against thymidine kinase-deficient acv-resistant Herpes simplex virus 1 KOS infected in human HEL cells assessed as inhibition of viral plaque formation at 250 uM; type: functional, organism-based
Vaccinia virus = test: Antiviral activity against Vaccinia virus infected in human HEL cells assessed as inhibition of viral plaque formation at 250 uM; type: functional, organism-based; settings: Orthopoxvirus vaccinia; in short: as §1
[5] = tested on: Mammalian orthoreovirus 1; test: Antiviral activity against Reovirus-1 infected in african green monkey Vero cells assessed as inhibition of viral plaque formation at 250 uM; type: functional, organism-based; in short: as §1
[6] = tested on: Respiratory syncytial virus; test: Antiviral activity against Respiratory syncytial virus infected in human HeLa cells assessed as inhibition of viral plaque formation at 250 uM; type: functional, organism-based; in short: as §1
Human alphaherpesvirus 2 = test: Antiviral activity against Herpes simplex virus 2 G infected in human HEL cells assessed as inhibition of viral plaque formation at 250 uM; type: functional, organism-based; settings: strain G
Human betaherpesvirus 5 [7] = test: Antiviral activity against Human cytomegalovirus AD169 infected in human HEL cells assessed as inhibition of viral plaque formation at 250 uM; type: functional, organism-based
Felid alphaherpesvirus 1 = test: Antiviral activity against Felid herpesvirus 1 infected in CrFK cells assessed as inhibition of viral plaque formation at 250 uM; type: functional, organism-based; in short: as §1
[8] = tested on: Human immunodeficiency virus 1; test: Antiviral activity against Human immunodeficiency virus 1 infected in human CEM cells assessed as inhibition of virus-induced giant cell formation after 4 days by microscopic analysis; type: functional, organism-based; settings: CCRF-CEM; in short: as §2
Sindbis virus = test: Antiviral activity against Sindbis virus infected in african green monkey Vero cells assessed as inhibition of viral plaque formation at 250 uM; type: functional, organism-based; in short: as §1
Coxsackievirus B4 [9] = test: Antiviral activity against Coxsackievirus B4 infected in african green monkey Vero cells assessed as inhibition of viral plaque formation at 250 uM; type: functional, organism-based; in short: as §1
[10] = tested on: Vesicular stomatitis virus; test: Antiviral activity against Vesicular stomatitis virus infected in human HEL cells assessed as inhibition of viral plaque formation at 250 uM; type: functional, organism-based; in short: as §1
[11] = tested on: Vesicular stomatitis virus; test: Antiviral activity against Vesicular stomatitis virus infected in human Hela cells assessed as inhibition of viral plaque formation at 250 uM; type: functional, organism-based
Coxsackievirus B4 [12] = test: Antiviral activity against Coxsackievirus B4 infected in human HeLa cells assessed as inhibition of viral plaque formation at 250 uM; type: functional, organism-based; in short: as §1
Human alphaherpesvirus 3 [13] = test: Antiviral activity against thymidine kinase-deficient Varicella Zoster virus 07/1 infected in human HEL cells assessed as inhibition of viral plaque formation at 250 uM; type: functional, organism-based
Human alphaherpesvirus 1 [14] = test: Antiviral activity against Herpes simplex virus 1 KOS infected in human HEL cells assessed as inhibition of viral plaque formation at 250 uM; type: functional, organism-based; in short: as §1

Measured: Activity

Nc1ccn(C[C@@H](CO)OCP(=O)(O)O)c(=O)n1
inactive: all assays above

Nc1ncnc2c1ncn2C[C@H](O)CO
inactive: all assays above

O=c1[nH]c(=O)n([C@H]2C[C@H](O)[C@@H](CO)O2)cc1/C=C/Br
inactive: all assays above

Nc1nc2c(ncn2COCCO)c(=O)[nH]1
inactive: all assays above

NC(=O)c1ncn([C@@H]2O[C@H](CO)[C@@H](O)[C@H]2O)n1
inactive: all assays above

CCOC(=O)C1=C[C@@H](OC(CC)CC)[C@H](NC(C)=O)[C@@H](N)C1
inactive: all assays above

Nc1nc2c(ncn2COC(CO)CO)c(=O)[nH]1
inactive: all assays above
